According to ChEMBL document CHEMBL2440113, “Synthesis, radiofluorination, and in vivo evaluation of novel fluorinated and iodinated radiotracers for PET imaging and targeted radionuclide therapy of melanoma” (J Med Chem, 2013):

What was measured:
Conditions in all cases: in vivo
Bone = assay: Biodistribution in bone of C57BL/6J mouse harboring mouse B16-Bl6 cells at 8 to 12 MBq, iv after 1 hr by PET analysis; format: ADME, organism-based, Bone element
How it was run: (§1)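 C57BL/6J mice were inoculated s.c. on the right shoulder with 3x10⁵ B16Bl6 cells in PBS under isoflurane, and imaged at day 10 or 14 (tumor volume 431.8 ± 154.3 mm³). The ¹⁸F tracer was given i.v. via tail vein, 8-12 MBq (methods: 9-12 MBq/0.15 mL). Under ketamine/xylazine i.p., a 25-min whole-body static PET scan ran at 1 h. ROI %ID/g = counts/g/min ÷ injected dose. n=2-8; mean ± SD.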

[1] = Ratio of drug level in tumor to muscle in C57BL/6J mouse harboring mouse B16-Bl6 cells at 8 to 12 MBq, iv after 1 hr by PET analysis; format: ADME, organism-based
How it was run: (§2)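 Static whole-body PET at 1 h after tail-vein injection of [18F]tracer (9-12 MBq/0.15 mL) in C57BL/6J mice carrying subcutaneous B16Bl6 shoulder tumours (3x10⁵ cells), imaged day 10 or 14. Mice under ketamine/xylazine ip. 25 min acquisition, OSEM reconstruction. ROI % ID/g = counts/g/min ÷ injected dose; ratios = tumour % ID/g ÷ organ % ID/g. n=2-8; mean ± SD.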

Muscle tissue = assay: Biodistribution in muscle of C57BL/6J mouse harboring mouse B16-Bl6 cells at 8 to 12 MBq, iv after 1 hr by PET analysis; format: ADME, organism-based; how it was run: as §1
[2] = Ratio of drug level in tumor to bone in C57BL/6J mouse harboring mouse B16-Bl6 cells at 8 to 12 MBq, iv after 1 hr by PET analysis; format: ADME, organism-based; how it was run: as §2
Mus musculus [3] = assay: Biodistribution in tumor of C57BL/6J mouse harboring mouse B16-Bl6 cells at 8 to 12 MBq, iv after 1 hr by PET analysis; format: ADME, organism-based, Neoplasm; how it was run: as §2
Mus musculus [4] = assay: Biodistribution in eye of C57BL/6J mouse harboring mouse B16-Bl6 cells at 8 to 12 MBq, iv after 1 hr by PET analysis; format: ADME, organism-based; how it was run: as §1

Compound	Drug uptake (Bone)	Ratio [1]	Drug uptake (Muscle tissue)	Ratio [2]	Drug uptake (Mus musculus [3])	Drug uptake (Mus musculus [4])
CCN(CC#CC[18F])CCNC(=O)c1cnc2cc(I)ccc2n1	2.77 % ID/g	5.07	0.82 % ID/g	1.46	4.16 % ID/g	2.7 % ID/g
CCN(C/C=C/C[18F])CCNC(=O)c1cnc2cc(I)ccc2n1	3.39 % ID/g	8.27	0.83 % ID/g	1.99	6.74 % ID/g	9.49 % ID/g
CCN(CC[18F])CCNC(=O)c1cnc2cc(I)ccc2n1	1.31 % ID/g	1.95	1.02 % ID/g	1.31	2.02 % ID/g	1.4 % ID/g
CCN(CCC[18F])CCNC(=O)c1cnc2cc(I)ccc2n1	7.05 % ID/g	11.86	0.9 % ID/g	1.5	10.56 % ID/g	10.46 % ID/g
